Measurements published in ChEMBL document CHEMBL1134626, “Synthesis of potent C(2)-symmetric, diol-based hiv-1 protease inhibitors. Investigation of thioalkyl and thioaryl P1/P1' substituents” (J Med Chem, 2001).

Tests used:
[1] = system: Human immunodeficiency virus 1; assay: In Vitro anti HIV activity was evaluated in HIV cytopathic assay in MT-4 cells; type: functional; conditions: Human immunodeficiency virus 1, MT4; read-out: ED50 (the source's name)
How it was run: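 HIV cytopathic assay in MT-4 cells; protection quantified with vital dye XTT; ED50 calculated from percent cytoprotection per compound.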

[2] = target: Human immunodeficiency virus type 1 protease (Human immunodeficiency virus 1, UniProt Q72874); assay: Inhibitory activity against HIV protease expressed in Escherichia coli
How it was run: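 HIV-1 protease cloned and heterologously expressed in E. coli; Ki determined by fluorometric enzyme assay.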

[3] = Dissociation constant was measured; type: physicochemical
[4] = system: Human immunodeficiency virus 1; assay: Compound was evaluated for Antiviral activity against HIV-1; type: functional; conditions: read-out: ED50 (the source's name)
How it was run: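 HIV cytopathic assay in MT-4 cells; cell protection read out with the vital dye XTT. ED50 taken as the 50% inhibitory concentration, calculated from percent cytoprotection for each compound.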

Compound | EC50 [1] | Ki [2] | pKa [3] | EC50 [4]
CNC(=O)[C@@H](NC(=O)[C@H](OCc1ccccc1)[C@H](O)[C@@H](O)[C@@H](OCc1ccccc1)C(=O)N[C@H](C(=O)NC)C(C)C)C(C)C | 1.3 µM | – | – | –
C=CCS[C@@H](C(=O)NC1c2ccccc2C[C@H]1O)[C@H](O)[C@@H](O)[C@@H](SCC=C)C(=O)N[C@H]1c2ccccc2C[C@H]1O (stereo not given in full) | > 10 µM | 0.016 µM | 9.8 | –
CNC(=O)[C@@H](NC(=O)[C@H](Sc1ccccc1)[C@H](O)[C@@H](O)[C@@H](Sc1ccccc1)C(=O)N[C@H](C(=O)NC)C(C)C)C(C)C | 6.3 µM | 0.0018 µM | 6.6 | –
CNC(=O)[C@@H](NC(=O)[C@H](Sc1ccccc1F)[C@H](O)[C@@H](O)[C@@H](Sc1ccccc1F)C(=O)N[C@H](C(=O)NC)C(C)C)C(C)C | 3.6 µM | 0.00057 µM | 6 | –
O=C(NC1c2ccccc2C[C@H]1O)[C@H](OCc1ccccc1)[C@H](O)[C@@H](O)[C@@H](OCc1ccccc1)C(=O)N[C@H]1c2ccccc2C[C@H]1O (stereo not given in full) | 0.096 µM | – | – | –
CNC(=O)[C@@H](NC(=O)[C@H](Sc1cccs1)[C@H](O)[C@@H](O)[C@@H](Sc1cccs1)C(=O)N[C@H](C(=O)NC)C(C)C)C(C)C | 4.2 µM | 0.001 µM | 6.4 | –
CC(C)(C)NC(=O)[C@@H]1CN(Cc2cccnc2)CCN1C[C@@H](O)C[C@@H](Cc1ccccc1)C(=O)N[C@H]1c2ccccc2C[C@H]1O [INDINAVIR] | – | – | – | 0.073 µM
Cc1c(O)cccc1C(=O)N[C@@H](CSc1ccccc1)[C@H](O)CN1C[C@H]2CCCC[C@H]2C[C@H]1C(=O)NC(C)(C)C [NELFINAVIR] | – | – | – | 0.056 µM
CC(C)c1nc(CN(C)C(=O)N[C@H](C(=O)N[C@@H](Cc2ccccc2)C[C@H](O)[C@H](Cc2ccccc2)NC(=O)OCc2cncs2)C(C)C)cs1 [RITONAVIR] | – | – | – | 0.055 µM

Now from value to compound, other results behind:

EC50 [1] | Ki [2] | pKa [3] | Compound | EC50 [4]
1.1 µM | 0.0028 µM | 9.7 | O=C(NC1c2ccccc2C[C@H]1O)[C@H](SCc1ccccc1)[C@H](O)[C@@H](O)[C@@H](SCc1ccccc1)C(=O)N[C@H]1c2ccccc2C[C@H]1O (stereo not given in full) | –
0.027 µM | 0.0005 µM | 6.4 | O=C(NC1c2ccccc2C[C@H]1O)[C@H](Sc1cccs1)[C@H](O)[C@@H](O)[C@@H](Sc1cccs1)C(=O)N[C@H]1c2ccccc2C[C@H]1O (stereo not given in full) | –
0.11 µM | 0.0023 µM | 6 | O=C(NC1c2ccccc2C[C@H]1O)[C@H](Sc1ccccc1F)[C@H](O)[C@@H](O)[C@@H](Sc1ccccc1F)C(=O)N[C@H]1c2ccccc2C[C@H]1O (stereo not given in full) | –
0.26 µM | 0.0018 µM | 6.6 | O=C(NC1c2ccccc2C[C@H]1O)[C@H](Sc1ccccc1)[C@H](O)[C@@H](O)[C@@H](Sc1ccccc1)C(=O)N[C@H]1c2ccccc2C[C@H]1O (stereo not given in full) | –
0.21 µM | 0.0043 µM | 9.2 | O=C(NC1c2ccccc2C[C@H]1O)[C@H](SCc1ccccc1F)[C@H](O)[C@@H](O)[C@@H](SCc1ccccc1F)C(=O)N[C@H]1c2ccccc2C[C@H]1O (stereo not given in full) | –
> 10 µM | 0.285 µM | 9.6 | O=C(NC1c2ccccc2C[C@H]1O)[C@H](Sc1ccccn1)[C@H](O)[C@@H](O)[C@@H](Sc1ccccn1)C(=O)N[C@H]1c2ccccc2C[C@H]1O (stereo not given in full) | –
